Test results published in ChEMBL document CHEMBL1157555, “Synthesis and pharmacological evaluation of novel 1,3,8- and 1,3,7,8-substituted xanthines as adenosine receptor antagonists” (Bioorg Med Chem, 2010).

What was measured:
Adenosine receptor A2a [1] = target: T1, Adenosine receptor A2a (Homo sapiens, UniProt P29274); experiment: Displacement of [3H]ZM241385 from human recombinant adenosine A2A receptor expressed in human HeLa cells at 1 uM by microplate beta scintillation counter; format: cell-based
T1 sequence (P29274 whole entry): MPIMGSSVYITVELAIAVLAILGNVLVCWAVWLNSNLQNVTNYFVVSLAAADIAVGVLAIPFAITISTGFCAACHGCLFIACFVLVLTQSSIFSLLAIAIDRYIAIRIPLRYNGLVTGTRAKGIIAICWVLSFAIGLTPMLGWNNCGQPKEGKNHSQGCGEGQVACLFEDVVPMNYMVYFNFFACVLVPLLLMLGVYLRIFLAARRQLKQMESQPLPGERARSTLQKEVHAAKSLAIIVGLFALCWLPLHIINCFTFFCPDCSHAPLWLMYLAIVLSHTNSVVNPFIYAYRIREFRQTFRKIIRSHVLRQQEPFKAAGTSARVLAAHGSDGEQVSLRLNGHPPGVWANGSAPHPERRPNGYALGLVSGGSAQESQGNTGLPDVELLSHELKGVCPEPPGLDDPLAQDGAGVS
In short: (§1)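 Competition used HeLa cell membranes expressing human A2A with [3H]ZM241385. Non-specific binding was set with NECA. Incubation was 30 min at 25 °C, then filtration and beta scintillation counting. IC50 from non-linear regression was converted to Ki (Cheng–Prusoff). Weak or poorly soluble compounds were reported as % inhibition of specific binding at a single concentration. Three experiments, each in duplicate.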

[2] = target: T2, Adenosine receptor A2b (Homo sapiens) (UniProt P29275); experiment: Displacement of [3H]DPCPX from human recombinant adenosine A2B receptor expressed in HEK293 cells at 1 uM by microplate beta scintillation counter; format: cell-based
T2 sequence (whole entry): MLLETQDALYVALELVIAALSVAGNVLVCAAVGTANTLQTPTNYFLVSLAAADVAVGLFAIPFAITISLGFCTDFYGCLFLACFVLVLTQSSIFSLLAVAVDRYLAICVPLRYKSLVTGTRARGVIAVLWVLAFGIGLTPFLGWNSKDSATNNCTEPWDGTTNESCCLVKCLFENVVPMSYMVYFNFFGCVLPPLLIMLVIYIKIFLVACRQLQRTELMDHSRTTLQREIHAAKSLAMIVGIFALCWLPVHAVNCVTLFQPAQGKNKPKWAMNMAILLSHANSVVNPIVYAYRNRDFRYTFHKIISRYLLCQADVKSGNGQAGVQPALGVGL
In short: (§2)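 Membranes from HEK-293 cells expressing human A2B were labelled with 35 nM [3H]DPCPX. Incubation ran 30 min at 25 °C, followed by filtration and beta scintillation counting. IC50 was fitted by non-linear regression and converted to Ki by Cheng–Prusoff. Weak or poorly soluble compounds were given as % inhibition of specific binding at a single concentration. n = 3, each in duplicate.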

[3] = target: T3, Adenosine receptor A3 (Homo sapiens) (UniProt P0DMS8); experiment: Displacement of [3H]NECA from human recombinant adenosine A3 receptor expressed in human HeLa cells at 1 uM by microplate beta scintillation counter; format: cell-based
T3 sequence (whole entry): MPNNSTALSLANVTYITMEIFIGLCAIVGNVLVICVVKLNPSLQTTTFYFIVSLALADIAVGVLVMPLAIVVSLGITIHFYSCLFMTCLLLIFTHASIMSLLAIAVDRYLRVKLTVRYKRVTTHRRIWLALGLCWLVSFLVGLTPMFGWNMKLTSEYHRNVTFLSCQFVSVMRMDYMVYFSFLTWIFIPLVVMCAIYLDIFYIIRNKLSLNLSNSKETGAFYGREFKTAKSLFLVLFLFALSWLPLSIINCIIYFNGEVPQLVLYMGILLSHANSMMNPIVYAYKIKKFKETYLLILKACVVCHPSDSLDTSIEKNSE
In short: (§3)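 HeLa-A3 cell membranes were labelled with 30 nM [3H]NECA. Non-specific binding was defined with (R)-PIA. After 180 min at 25 °C, samples were filtered and counted by beta scintillation. Ki was calculated by Cheng–Prusoff from IC50 obtained by non-linear regression. Weak or poorly soluble compounds were reported as % inhibition of specific binding at a single concentration. Mean of 3 experiments in duplicate.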

[4] = target: T4, Adenosine receptor A1 (Homo sapiens) (UniProt P30542); experiment: Displacement of [3H]DPCPX from human recombinant adenosine A1 receptor expressed in CHO cells at 1 uM by microplate beta scintillation counter; format: cell-based
T4 sequence (whole entry): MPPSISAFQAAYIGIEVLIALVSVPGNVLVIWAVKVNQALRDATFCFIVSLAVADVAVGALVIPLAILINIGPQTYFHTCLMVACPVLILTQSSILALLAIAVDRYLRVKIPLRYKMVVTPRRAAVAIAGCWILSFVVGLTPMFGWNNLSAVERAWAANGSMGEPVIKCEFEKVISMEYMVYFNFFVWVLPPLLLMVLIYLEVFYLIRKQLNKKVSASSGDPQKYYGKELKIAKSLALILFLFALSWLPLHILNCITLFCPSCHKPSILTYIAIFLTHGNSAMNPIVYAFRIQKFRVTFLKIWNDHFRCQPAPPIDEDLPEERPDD
In short: (§4)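 Membranes from CHO cells expressing human A1 were labelled with 2 nM [3H]DPCPX. Non-specific binding was defined with (R)-PIA. Incubation ran 60 min at 25 °C, then samples were filtered and counted by beta scintillation. IC50 came from non-linear regression, and Ki from Cheng–Prusoff. Weak or poorly soluble compounds were reported as % inhibition of specific binding at a single concentration. Mean of 3 experiments, each in duplicate.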

Homo sapiens [5] = organism: Homo sapiens; experiment: Selectivity ratio of Ki for human adenosine A2A receptor to Ki for human adenosine A2B receptor
In short: (§5)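 Ratios of Ki values at each human subtype to Ki at human A2B (HEK-293 membranes, [3H]DPCPX). Each Ki was derived by Cheng–Prusoff from IC50 of radioligand competition binding in membranes of transfected cells. Results are the mean of 3 experiments, each in duplicate.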

Adenosine receptor A2a [6] = target: T1, Adenosine receptor A2a; experiment: Displacement of [3H]ZM241385 from human recombinant adenosine A2A receptor expressed in human HeLa cells by microplate beta scintillation counter; format: cell-based; in short: as §1
Adenosine receptor A2b = target: T5, Adenosine receptor A2b (Homo sapiens, UniProt P29275); experiment: Displacement of [3H]DPCPX from human recombinant adenosine A2B receptor expressed in HEK293 cells by microplate beta scintillation counter; format: cell-based; in short: as §2
T5 sequence (P29275 whole entry): T2 sequence (whole entry)

Adenosine receptor A1 = target: T6, Adenosine receptor A1 (Homo sapiens, UniProt P30542); experiment: Displacement of [3H]DPCPX from human recombinant adenosine A1 receptor expressed in CHO cells by microplate beta scintillation counter; format: cell-based; in short: as §4
T6 sequence (P30542 whole entry): T4 sequence (whole entry)

Adenosine receptor A3 = target: T7, Adenosine receptor A3 (Homo sapiens, UniProt P0DMS8); experiment: Displacement of [3H]NECA from human recombinant adenosine A3 receptor expressed in human HeLa cells by microplate beta scintillation counter; format: cell-based; in short: as §3
T7 sequence (P0DMS8 whole entry): T3 sequence (whole entry)

Homo sapiens [7] = organism: Homo sapiens; experiment: Selectivity ratio of Ki for human adenosine A3 receptor to Ki for human adenosine A2B receptor; in short: as §5
Homo sapiens [8] = organism: Homo sapiens; experiment: Selectivity ratio of Ki for human adenosine A1 receptor to Ki for human adenosine A2B receptor; in short: as §5

Row | SMILES | Activity (Adenosine receptor A2a [1]) | Activity [2] | Activity [3] | Activity [4] | Ratio Ki (Homo sapiens [5]) | Ki (Adenosine receptor A2a [6]) | Ki (Adenosine receptor A2b) | Ki (Adenosine receptor A1) | Ki (Adenosine receptor A3) | Ratio Ki (Homo sapiens [7]) | Ratio Ki (Homo sapiens [8])
1 | CCn1c(=O)c2[nH]c(Cc3ccccc3)nc2n(CCS(=O)(=O)CC)c1=O | 1% | 55% | 6% | 6% |  |  |  |  |  |  | 
2 | CCn1c(=O)c2c(nc(Cc3ccco3)n2C)n(Cc2ccccc2)c1=O |  |  | 14% | 29% | 6.2 | 1.74 µM | 0.282 µM |  |  |  | 
3 | CCCn1c(=O)c2c(nc(-c3ccccc3)n2C)n(CCSCC)c1=O | 2% | 26% | 1% | 17% |  |  |  |  |  |  | 
4 | CCCn1c(=O)c2[nH]c(-c3ccccc3)nc2n(CC[S+]([O-])CC)c1=O (stereo unspecified) | 9% |  |  |  |  |  | 0.589 µM | 0.195 µM | 0.245 µM | 0.4 | 
5 | CCOCCn1c(=O)n(CC)c(=O)c2[nH]c(-c3ccc(-c4ccccc4)cc3)nc21 | 28% | 46% | 17% | 19% |  |  |  |  |  |  | 
6 | CCCn1c(=O)c2[nH]c(Cc3ccccc3)nc2n(CC[S+]([O-])CC)c1=O (stereo unspecified) | 7% | 1% | 18% | 10% |  |  |  |  |  |  | 
7 | CCn1c(=O)c2[nH]c(Cc3ccccc3)nc2n(CC[S+]([O-])CC)c1=O (stereo unspecified) | 0% | 0% | 3% | 5% |  |  |  |  |  |  | 
8 | CCn1c(=O)c2[nH]c(Cc3cccs3)nc2n(Cc2ccccc2)c1=O | 6% | 52% | 39% | 22% |  |  |  |  |  |  | 
9 | CCn1c(=O)c2[nH]c(-c3ccccc3)nc2n(CC[S+]([O-])CC)c1=O (stereo unspecified) | 20% | 32% | 0% | 29% |  |  |  |  |  |  | 
10 | CCn1c(=O)c2c(nc(Cc3cccs3)n2C)n(Cc2cccs2)c1=O |  |  | 1% |  | 3.5 | 0.123 µM | 0.0355 µM | 0.0955 µM |  |  | 2.7
11 | Cn1c(=O)c2[nH]c(-c3cccs3)nc2n(CC2CCCCC2)c1=O | 29% | 34% | 41% |  |  |  |  | 0.219 µM |  |  | 
12 | Cn1c(=O)c2[nH]c(Cc3cccs3)nc2n(CC2CCCCC2)c1=O | 11% | 2% | 2% | 42% |  |  |  |  |  |  | 
13 | CCSCCn1c(=O)n(CC)c(=O)c2[nH]c(-c3ccccc3)nc21 | 12% |  |  |  |  |  | 0.479 µM | 0.148 µM | 0.407 µM | 0.9 | 0.3
14 | CCn1c(=O)c2c(nc(Cc3c(F)cccc3F)n2C)n(Cc2cccs2)c1=O |  |  | 20% |  | 1.3 | 0.178 µM | 0.135 µM | 0.12 µM |  |  | 0.9
15 | CCCn1c(=O)c2[nH]c(-c3ccccc3)nc2n(CCOCC)c1=O | 6% | 24% | 47% | 39% |  |  |  |  |  |  | 
16 | O=c1c2[nH]c(Cc3cccs3)nc2n(CC2CCCCC2)c(=O)n1CC1CCCCC1 | 50% | 1% | 16% | 4% |  |  |  |  |  |  | 
17 | CCn1c(=O)c2[nH]c(Cc3ccco3)nc2n(Cc2ccccc2)c1=O | 9% | 34% | 30% | 23% |  |  |  |  |  |  | 
